Bioassay records as filed in PubChem BioAssay.
Only some compounds are listed: those with a hit (about 3.9% of all), similar ones and a draw of the others.
ABCB6 inh 2 – ABCB6 transporter inhibitors, primary screen, K562-ABCB6 cells, flow cytometry, MLPCN library; 0.19% of 360,000 active; fluorescence ratio to DMSO, % at 10 µM; AID 602162, 2011; K562-ABCB6 porphyrin accumulation, 1 h; hits give low values;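 active = fluorescence ratio to DMSO below 75%, the collection mean minus 3 SD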;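 note: signal is porphyrin accumulated inside mitochondria; 100% equals median channel fluorescence of DMSO control wells; lower ratio means ABCB6 inhibition with less porphyrin fluorescence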
Target sequence (Q9NP58 whole entry, looked up): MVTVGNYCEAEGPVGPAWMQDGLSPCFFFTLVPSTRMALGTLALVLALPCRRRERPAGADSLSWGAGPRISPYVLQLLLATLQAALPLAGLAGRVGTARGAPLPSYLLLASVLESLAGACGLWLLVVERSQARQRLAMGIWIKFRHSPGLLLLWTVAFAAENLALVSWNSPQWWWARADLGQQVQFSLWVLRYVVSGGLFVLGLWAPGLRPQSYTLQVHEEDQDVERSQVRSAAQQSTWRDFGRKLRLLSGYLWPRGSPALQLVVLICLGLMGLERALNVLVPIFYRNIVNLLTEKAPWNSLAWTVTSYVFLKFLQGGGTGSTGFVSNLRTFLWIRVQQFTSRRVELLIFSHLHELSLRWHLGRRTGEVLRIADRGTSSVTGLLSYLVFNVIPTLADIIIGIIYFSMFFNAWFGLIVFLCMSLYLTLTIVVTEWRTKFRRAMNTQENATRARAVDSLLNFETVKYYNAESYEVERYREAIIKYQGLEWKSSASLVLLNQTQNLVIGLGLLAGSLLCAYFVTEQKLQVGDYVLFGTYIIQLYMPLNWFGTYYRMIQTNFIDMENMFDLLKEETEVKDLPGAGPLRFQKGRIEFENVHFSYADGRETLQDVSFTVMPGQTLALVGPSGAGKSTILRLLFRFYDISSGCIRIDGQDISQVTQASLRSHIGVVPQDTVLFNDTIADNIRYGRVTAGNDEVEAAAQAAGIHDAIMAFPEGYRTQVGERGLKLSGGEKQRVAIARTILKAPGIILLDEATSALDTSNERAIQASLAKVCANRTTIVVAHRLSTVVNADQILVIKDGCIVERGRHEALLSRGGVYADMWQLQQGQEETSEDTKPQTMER
HIF activator – HIF pathway transcriptional activators, primary screen, cell-based, U2OS HRE-luciferase, luminescence; 0.32% of 300,000 active; AID 1910, 2009; U2OS HRE-luciferase reporter; normalized: DMSO 0%, desferrioxamine 100%; activation, % at 7.5 µM (by protocol);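 active = mean activation of at least 10% of the iron chelator positive control signal, with at least half of replicates also reaching 10%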
FXN GAA850 act – FXN promoter activators, primary screen, cell-based, luciferase luminescence, HEK293 lucGAA850. HEK293 lucGAA850 FXN promoter luciferase reporter, 24 h; percent of 10 µM SAHA response. activation, % at 6 µM. 0.56% of 360,000 active. AID 540364, 2011;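 active = activation above the average of all compounds screened plus 3 SD, cutoff fixed separately per campaign, cut at about 7.5% in these data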;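 note: 0% = DMSO wells and 100% = 10 µM SAHA wells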
AHR activator – AHR activators, primary screen, cell-based, luminescence, luciferase reporter, human. Aryl hydrocarbon receptor (Homo sapiens), P35869. AHR-responsive luciferase reporter cells. activation, % at 5 µM. 2.5% of 320,000 active. AID 2796, 2010; in the data active = activation above about 47%;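 note: 0% = vehicle wells and 100% = reference agonist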
SR-BI DiI inh – inhibitors of SR-BI mediated HDL lipid uptake, primary screen, ldlA[mSR-BI] cells, fluorescence, single point. inhibition, % at 12.5 µM. 0.96% of 320,000 active. AID 488896, 2010. ldlA[mSR-BI] CHO cells, DiI-HDL uptake fluorescence, 3 h. Scavenger receptor class B member 1 (Mus musculus), Q61009;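 active = mean replicate inhibition of at least 70% and a set share of replicates each scoring 70 or more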;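 note: 0% = median of neutral control wells and 100% = median of positive control wells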
SR-BI uptake up – activators of SR-BI mediated DiI-HDL uptake, primary screen, ldlA[mSR-BI] CHO cells, DiI fluorescence | 3 h; 100 = double the neutral-control signal | activation, % at 12.5 µM | 0.096% of 320,000 active | AID 504775, 2011;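 active = mean replicate activation of at least 60% and every replicate at or above 60%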;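 note: 0% = median plate neutral-control signal and 100% = twice that signal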
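Material: SR-BI-overexpressing, LDLR-lacking CHO cells; schedule: compound exposure 3 h, 37 °C; reagent: DiI-labelled HDL at 10 µg/mL final; technique: bottom-read fluorescence, 550/595 nm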
Starred values were filed as active, the others as inactive; x = no result shown.

SMILES	ABCB6 inh 2	HIF activator	FXN GAA850 act	AHR activator	SR-BI DiI inh	SR-BI uptake up
Cc1nc2ccc(NC(=O)c3cccs3)cc2c(=O)n1Cc1ccc(Cl)cc1	93	0	-7	4	21	-21
NC(Cc1ccc(Cl)cc1)c1csc(Nc2ccc(C(=O)c3ccccc3)cc2)n1 (configuration not stated)	97	x	-2	x	x	x
CCOC(=O)c1ccc(Nc2nc(C)cc(C)c2C#N)cc1	96	0	4	6	73*	-73
COc1ccc(NCc2nc3ccccc3n2C)cc1	101	0	5	53*	-32	32
Cn1nnnc1Sc1ncnc2scc(-c3cccc4c3sc3ccccc34)c12	96	x	-1	8	-29	29
O=c1c2c(nc3c(-c4cccc5ccccc45)c[nH]n13)CCC2	115	-1	-1	17	-11	11
O=C(O)CSc1nnc2c(n1)[nH]c1ccccc12	105	0	2	6	-8	8
Cc1ccc2[nH]c(O)c(N=Nc3ccccc3[N+](=O)[O-])c2c1	95	x	2	x	-7	7
CCN(Cc1ccccc1)C(=O)CCNS(=O)(=O)c1ccc2c(c1)CC(C)N2C(C)=O (configuration not stated)	93	69*	1	3	-14	14
CCCCOn1c(C)c(C(C)=O)c2c3no[n+]([O-])c3ccc21	94	0	0	23	78*	-78
COC(=O)c1cc(-c2ccc(Br)cc2)n[nH]1	102	1	0	6	14	-14
Cc1cccc(NC(=O)C2CC(=O)NC(Nc3nc4ccccc4s3)=N2)c1 (configuration not stated)	x	99*	x	0	x	x
O=c1c2ccc([N+](=O)[O-])c3cccc(c32)c2nc3ccccc3n12	x	0	x	50*	x	x
CCN(CC)c1ccc(C2Nc3cccc4cccc(c34)N2)c(O)c1	102	x	4	71*	114*	-114
COc1cccc(/C=N/Nc2ncnc3scc(-c4ccccc4)c23)c1O	92	105*	-12	3	115*	-115
COc1ccc(-c2nc3c(n2O)CCC/C3=N\O)cc1	99	-1	5	11	-8	8
Cc1cc(C(=O)N/N=C/c2ccc(-c3cccc(Cl)c3Cl)o2)n[nH]1	96	0	0	8	15	-15
NS(=O)(=O)c1ccc(NC(=S)NC(=O)c2ccc(-c3ccccc3)cc2)cc1	95	-2	1	-5	33	-33
CC(=O)Nc1ccc(N2C(C(C)=O)=NN(c3ccc(Cl)cc3)C2c2sccc2C)cc1 (configuration not stated)	98	0	-3	66*	4	-4
Cc1csc2ncc(C(=O)Nc3ccccc3F)c(=O)n12	99	2	5	60*	-6	6
O=c1cc(CN2CCOCC2)nc(C2CC2)[nH]1	101	0	-1	1	0	x
COCCN(CCOC)c1nc(-c2ccc(C)cc2)nc2ccccc12	94	1	3	32	33	-33
Cc1ccc(N=Nc2ccc(O)c3ncccc23)cc1	99	147*	4	47*	38	-38
NC(=S)NNc1cccc2cccnc12	84	1	2	24	68	-68
Cc1cc2nc3n(c2cc1C)CCCN3	101	-1	1	73*	-2	2
SMILES	ABCB6 inh 2	HIF activator	FXN GAA850 act	AHR activator	SR-BI DiI inh	SR-BI uptake up
Cc1c(CCOC(=O)C23CC4CC(CC(C4)C2)C3)sc[n+]1Cc1ccccc1	107	0	1	69*	-25	25
C/C(=N\NC(=S)Nc1cc(S(=O)(=O)N2CCOCC2)ccc1Cl)c1ccc(N2CCOCC2)cc1	96	0	0	9	102*	-102
COc1cc(Cl)ccc1OCc1cc(C(=O)NC(C)Cc2cnccn2)no1 (configuration not stated)	97	2	3	33	26	-26
CSc1cccc(NC(=O)N2CCc3ccc(NC(=O)c4ccccn4)cc3C2)c1	97	-2	2	23	76*	-76
COc1ccc2cc(/C(C)=N/NC(=S)Nc3cc(S(=O)(=O)N4CCOCC4)ccc3N3CCOCC3)ccc2c1	x	1	x	2	x	x
Cc1ccc(C2=NN(CCC(=O)NCCC(C)C)C(=O)CC2)cc1	x	0	x	6	x	x
O=C(CC1SC(N2CCCC2)=NC1=O)Nc1ccc(C(=O)Nc2ccccc2)cc1 (configuration not stated)	98	0	2	0	20	-20
COc1ccc(NS(=O)(=O)c2cccc3nonc23)c(OC)c1	105	0	-2	0	5	-5
CN(C)c1ccc(C2C3CCCc4ccccc4C3=NN2C)cc1 (configuration not stated)	96	5	-1	61*	28	-28
CC(=O)N1c2ccc(S(=O)(=O)NCCc3ccccc3)cc2CC1C (configuration not stated)	102	18*	0	3	-3	3
Oc1[nH]c2ccc(Br)cc2c1N=Nc1ccc(F)cc1	102	0	1	62*	2	-2
COc1ccc2c(C)cc(SCC(=O)c3ccc4c(c3)OCO4)nc2c1	108	1	1	65*	18	-18
CCOC(=O)C1CCN(C(=O)c2ccc(CNS(=O)(=O)c3ccc(C)cc3)cc2)CC1	94	0	0	0	4	-4
O=C(CC1(O)C(=O)Nc2ccccc21)c1cccnc1 (configuration not stated)	91	0	3	15	-11	11
O=[N+]([O-])c1ccc(N2CCN(C(=S)Nc3ccccc3)CC2)cc1	102	0	0	-9	-15	15
O=C(Nc1ccccc1-c1nc2ccccc2[nH]1)c1ccc(N2C(=O)CCC2=O)cc1	146	0	0	49*	68	-68
O=C(Nc1ccc2c(c1)CCC2)Nc1ccccc1Cl	100	2	4	1	22	-22
O=C1c2cccc3cccc(c23)C(=O)N1c1ccncc1	98	x	0	14	2	-2
Cc1nc(NCCc2ccccc2)c2oc3ccccc3c2n1	101	0	-1	64*	-2	2
CCOC(=O)c1[nH]c2cc3c(cc2c1NC(=O)CN1CCCC1)OCO3	104	1	2	58*	-17	17
